# What was measured:
# [1] = test system: RAW264.7; test: Cytotoxicity against mouse RAW264.7 cells assessed as reduction in cell viability at 50 ug/ml after 24 hrs by MTT assay; assay type: cell-based; details: raw264.7, 24 h
# [2] = test system: RAW264.7; test: Cytotoxicity against mouse RAW264.7 cells assessed as reduction in cell viability at 50 ug/ml preincubated for 24 hrs followed by LPS induction measured after 18 hrs by MTT assay; assay type: cell-based; details: raw264.7, 18 h
# [3] = test system: RAW264.7; test: Antiinflammatory activity against mouse RAW264.7 cells assessed as LPS-stimulated IL6 release at 25 ug/ml after 24 hrs by ELISA relative to LPS-treated control; assay type: functional
# Outline: (§1)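 Mouse RAW 264.7 macrophages were stimulated with LPS in the presence of compound, tested at […]. TNF-α and IL-6 were measured in the culture supernatants by ELISA. Cytokine content is expressed as fold of the control group, with control set at 100%. Values are mean ± S.D. of triplicate experiments.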
# [4] = target: Mitogen-activated protein kinase 3 (Mus musculus) (UniProt Q63844); test: Inhibition of ERK phosphorylation in mouse RAW264.7 cells incubated for 24 hrs followed by LPS-stimulation measured after 24 hrs by Western blot method; assay type: cell-based
# Sequence of Mitogen-activated protein kinase 3 (Mus musculus) (Q63844 whole entry): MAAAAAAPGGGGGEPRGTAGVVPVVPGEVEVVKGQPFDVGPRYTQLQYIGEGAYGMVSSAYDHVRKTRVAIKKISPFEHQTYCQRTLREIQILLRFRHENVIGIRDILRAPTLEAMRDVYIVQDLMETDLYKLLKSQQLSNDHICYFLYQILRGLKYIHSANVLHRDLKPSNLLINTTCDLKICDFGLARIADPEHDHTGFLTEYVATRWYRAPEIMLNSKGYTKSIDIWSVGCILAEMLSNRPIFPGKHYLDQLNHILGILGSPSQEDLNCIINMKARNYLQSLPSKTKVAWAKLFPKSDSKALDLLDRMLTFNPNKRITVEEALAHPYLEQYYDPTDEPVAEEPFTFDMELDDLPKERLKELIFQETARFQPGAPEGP
# Outline: (§2)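 MAPK protein levels were determined by western blot in LPS-stimulated mouse RAW 264.7 cells. Data are means ± SD, compared with the control and LPS groups.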
# [5] = test system: RAW264.7; test: Antiinflammatory activity against mouse RAW264.7 cells assessed as decrease in LPS-stimulated TNFalpa release after 24 hrs by ELISA; assay type: functional, cell-based; outline: as §1
# [6] = species: Mus musculus; test: Inhibition of NFkappaB in mouse RAW264.7 cells assessed as decrease in LPS-induced degradation of IkappaB preincubated for 24 hrs followed by LPS-stimulation measured after 24 hrs by Western blot method; assay type: cell-based
# Outline: (§3)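 NF-κB activation in LPS-stimulated RAW 264.7 cells was assessed by western blot of phosphorylated p65 and IκB levels. Data are means ± SD, compared with the control and LPS groups.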
# [7] = test system: Mus musculus; test: Antiinflammatory activity in Kunming mouse assessed as inhibition of xylene-induced ear edema at 50 mg/kg, ip pretreated for 30 mins followed by xylene challenge measured after 30 mins relative to control; assay type: functional
# Outline: (§4)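 Xylene-induced ear edema in mice. Compounds were given i.p. at 12.5, 25 or 50 mg/kg. Ibuprofen and indomethacin at 50 mg/kg served as reference drugs. Ear edema weight (mg) is reported as mean ± S.D., and percent inhibition is calculated against the untreated control group.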
# [8] = test system: Mus musculus; test: Antiinflammatory activity in Kunming mouse assessed as inhibition of xylene-induced ear edema at 12.5 mg/kg, ip pretreated for 30 mins followed by xylene challenge measured after 30 mins relative to control; assay type: functional; outline: as §4
# [9] = test system: RAW264.7; test: Antiinflammatory activity against mouse RAW264.7 cells assessed as LPS-stimulated TNFalpa release at 50 ug/ml after 24 hrs by ELISA relative to LPS-treated control; assay type: functional; outline: as §1
# [10] = test system: RAW264.7; test: Antiinflammatory activity against mouse RAW264.7 cells assessed as LPS-stimulated IL6 release at 50 ug/ml after 24 hrs by ELISA relative to LPS-treated control; assay type: functional; outline: as §1
# [11] = test system: RAW264.7; test: Antiinflammatory activity against mouse RAW264.7 cells assessed as LPS-stimulated IL6 release at 12.5 ug/ml after 24 hrs by ELISA relative to LPS-treated control; assay type: functional; outline: as §1
# [12] = target: MAP kinase p38 (Mus musculus) (UniProt P47811+O08911+Q9WUI1+Q9Z1B7); test: Inhibition of p38 phosphorylation in mouse RAW264.7 cells incubated for 24 hrs followed by LPS-stimulation measured after 24 hrs by Western blot method; assay type: cell-based; outline: as §2
# [13] = target: T1, Prostaglandin G/H synthase 2 (Homo sapiens) (UniProt P35354); test: Inhibition of COX-2 (unknown origin) assessed as protein/GADPH ratio at 50 ug/ml relative to control; set-up: scale not given: the % may be the effect or the level left
# T1 sequence (whole entry): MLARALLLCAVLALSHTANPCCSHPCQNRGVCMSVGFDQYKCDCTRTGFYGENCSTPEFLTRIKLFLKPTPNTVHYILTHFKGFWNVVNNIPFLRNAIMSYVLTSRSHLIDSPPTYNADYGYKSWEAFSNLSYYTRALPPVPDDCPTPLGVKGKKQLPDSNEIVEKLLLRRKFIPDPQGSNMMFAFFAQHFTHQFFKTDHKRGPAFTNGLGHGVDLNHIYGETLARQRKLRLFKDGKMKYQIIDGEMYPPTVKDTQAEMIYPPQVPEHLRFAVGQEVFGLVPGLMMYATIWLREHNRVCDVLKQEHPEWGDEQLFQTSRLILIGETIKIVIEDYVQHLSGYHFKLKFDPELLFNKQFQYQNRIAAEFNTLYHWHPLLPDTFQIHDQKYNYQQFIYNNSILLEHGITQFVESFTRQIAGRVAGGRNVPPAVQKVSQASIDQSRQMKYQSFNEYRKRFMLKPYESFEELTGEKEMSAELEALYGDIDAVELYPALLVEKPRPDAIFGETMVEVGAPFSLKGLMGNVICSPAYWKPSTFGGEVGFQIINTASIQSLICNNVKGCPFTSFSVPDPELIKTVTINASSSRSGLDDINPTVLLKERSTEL
# [14] = test system: Mus musculus; test: Antiinflammatory activity in Kunming mouse assessed as inhibition of xylene-induced ear edema at 25 mg/kg, ip pretreated for 30 mins followed by xylene challenge measured after 30 mins relative to control; assay type: functional; outline: as §4
# [15] = test system: RAW264.7; test: Antiinflammatory activity against mouse RAW264.7 cells assessed as decrease in LPS-stimulated IL-6 release after 24 hrs by ELISA; assay type: functional, cell-based; outline: as §1
# [16] = species: Mus musculus; test: Inhibition of LPS-induced NFkappaB activation in mouse RAW264.7 cells assessed as reduction p65 phosphorylation at 12.5 to 50 ug/ml preincubated for 24 hrs followed by LPS-stimulation measured after 24 hrs by Western blot method; assay type: cell-based; outline: as §3
Compound,Activity [1],Activity [2],also measured
CCCCCCCCCn1c2cccc3cccc(c32)n2cnnc12,Toxic,,
Fc1ccc(Cn2c3cccc4cccc(c43)n3cnnc23)cc1,Non-Toxic,Non-Toxic,
FC(F)(F)c1ccc(Cn2c3cccc4cccc(c43)n3cnnc23)cc1,Toxic,,
Fc1ccccc1Cn1c2cccc3cccc(c32)n2cnnc12,Non-Toxic,Non-Toxic,Activity [3]: 68.23%; inhibition [4]: Dose-dependent effect; Activity [5]: Dose-dependent effect; inhibition [6]: Dose-dependent effect; inhibition in vivo at 50 mg/kg [7]: 49.3%; inhibition in vivo at 12.5 mg/kg [8]: 17.2%; Activity [9]: 124.87%; Activity [10]: 47.21%; Activity [11]: 71.8%; inhibition [12]: Dose-dependent effect; Activity [13]: 45.2%; inhibition in vivo at 25 mg/kg [14]: 35%; Activity [15]: Dose-dependent effect; inhibition [16]: Dose-dependent effect
c1ccc(Cn2c3cccc4cccc(c43)n3cnnc23)cc1,Non-Toxic,Non-Toxic,
Clc1ccc(Cn2c3cccc4cccc(c43)n3cnnc23)cc1,Toxic,,
CCCCCn1c2cccc3cccc(c32)n2cnnc12,,Non-Toxic,
Cc1cccc(Cn2c3cccc4cccc(c43)n3cnnc23)c1,Non-Toxic,Non-Toxic,Activity [5]: Dose-dependent effect; inhibition in vivo at 50 mg/kg [7]: 42.9%; inhibition in vivo at 12.5 mg/kg [8]: 15.7%; Activity [9]: 146.24%; inhibition in vivo at 25 mg/kg [14]: 29.8%; Activity [15]: Dose-dependent effect
Clc1cccc(Cn2c3cccc4cccc(c43)n3cnnc23)c1,Toxic,Toxic,
CCCCCCn1c2cccc3cccc(c32)n2cnnc12,Toxic,,
CCCCCCCCCCn1c2cccc3cccc(c32)n2cnnc12,Toxic,,
COc1ccc2c(c1)c(CC(=O)O)c(C)n2C(=O)c1ccc(Cl)cc1 [INDOMETHACIN],,,inhibition in vivo at 50 mg/kg [7]: 49.4%
CCCn1c2cccc3cccc(c32)n2cnnc12,Toxic,,
CC(C)Cc1ccc(C(C)C(=O)O)cc1 (configuration not stated) [IBUPROFEN],,,inhibition in vivo at 50 mg/kg [7]: 28.1%
Clc1cccc(Cl)c1Cn1c2cccc3cccc(c32)n2cnnc12,Non-Toxic,Non-Toxic,
Cc1ccc(Cn2c3cccc4cccc(c43)n3cnnc23)cc1,Toxic,,
Clc1ccc(Cn2c3cccc4cccc(c43)n3cnnc23)c(Cl)c1,Non-Toxic,Non-Toxic,
CCCCCCCCn1c2cccc3cccc(c32)n2cnnc12,Toxic,Toxic,
Fc1cccc(Cn2c3cccc4cccc(c43)n3cnnc23)c1,Non-Toxic,Non-Toxic,
Clc1ccccc1Cn1c2cccc3cccc(c32)n2cnnc12,Non-Toxic,Non-Toxic,
CCCCn1c2cccc3cccc(c32)n2cnnc12,Toxic,Toxic,

# Reference: ChEMBL document CHEMBL4043186, “Design, synthesis, anti-inflammatory activity, and molecular docking studies of perimidine derivatives containing triazole” (Bioorg Med Chem Lett, 2017)
